# Measured values pooled from the literature.
# CYP2D6: Cytochrome P450 2D6 (CYP2D6, Homo sapiens, UniProt P10635)
Structure (SMILES),tested on,test,test system,setting,endpoint,value
Cc1ncc(C)n2nc(/C=C/c3nc(N4CCCC4)cc(N4CCOCC4)n3)nc12,,,"male beagle dog, plasma","oral, 0.3 mg/kg",half-life,3.7 h
C=C[C@H]1C[N@@]2CC[C@H]1C[C@@H]2[C@@H](O)c1ccnc2ccc(OC)cc12,CYP2D6,"enzyme activity, inhibitor","human, liver microsomes",10 µM,inhibition,87%
CCC[C@@](N)(CO)CCc1ccc(OCCCCCC(C)C)cc1,CYP2D6,"enzyme activity, inhibitor",,,IC50,32 µM
COC(=O)C1CCN(C(=O)c2ccc(N(C)Cc3cnc4nc(N)nc(N)c4n3)cc2)CC1,CYP2D6,"enzyme activity, inhibitor, luciferase",,10 µM,inhibition,-32.7%
O=C[C@H](C[C@@H]1CCNC1=O)NC(=O)[C@H](CC1CCCCC1)NC(=O)c1cc2ccccc2[nH]1,,,"dog, plasma","intravenous, 8 mg/kg",AUC,14500 ng·h/mL
COC(=O)C1CCN(C(=O)c2ccc(NCc3cnc4nc(N)nc(N)c4n3)cc2)CC1,CYP2D6,"enzyme activity, inhibitor, luciferase",,10 µM,inhibition,-27.7%
CN[C@@H](C)C(=O)N[C@H]1CN(C(=O)CC(C)C)CC[C@H]2CC[C@@H](C(=O)NC(c3ccccc3)c3ccccc3)N2C1=O,,,"beagle dog, plasma","oral, 10 mg/kg",half-life,27 h
N=c1c2c(-c3ccccc3)c(-c3ccccc3)n(Cc3ccccc3)c2ncn1[C@H]1CC[C@H](O)CC1,,,"male beagle dog, plasma","intravenous, 0.5 mg/kg, single dose",Vd,15.9 L/kg
